Bioassay records as filed in PubChem.
MrgX1 antagonist: human MrgX1 receptor antagonism, primary screen; Q96LB2; B-score at 10 µM; MRGX1-HEK293 calcium flux, Fluo-4, BAM8-22 antagonism; hits give low values; hit rate 1.3% among 310,000;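 active means calcium-response B-score plate-corrected more than 3 library SD below zero, starting fluorescence within 5 deviations, no agonist response on first addition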;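 further: peak minus trough fluorescence over baseline after final BAM8-22 challenge near maximal dose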
Target sequence (Q96LB2 whole entry, looked up): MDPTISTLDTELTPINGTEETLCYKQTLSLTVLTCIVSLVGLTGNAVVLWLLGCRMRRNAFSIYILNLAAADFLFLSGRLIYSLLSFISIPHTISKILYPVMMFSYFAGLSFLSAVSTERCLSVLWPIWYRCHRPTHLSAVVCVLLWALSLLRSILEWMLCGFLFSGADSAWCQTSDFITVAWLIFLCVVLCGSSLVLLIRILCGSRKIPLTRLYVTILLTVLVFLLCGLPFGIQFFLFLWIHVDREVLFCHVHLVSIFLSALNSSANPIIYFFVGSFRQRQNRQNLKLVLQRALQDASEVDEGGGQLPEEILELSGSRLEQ
MrgX1 ag: agonists of human MrgX1 receptor | Q96LB2 | MrgX1-HEK293 cells, Fluo-4 calcium fluorescence, agonist mode; hits give high values | B-score at 10 µM | hit rate 0.44% among 310,000 | AID 588627;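 active means calcium response B-score plate-corrected fluorescence ratio at least 3 library SD, with starting fluorescence B-score inside 5 SD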
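Test system: HEK293 cells stably expressing human MrgX1 receptor; amount: 15,000 cells per well; doses: compound delivered in addition one of three; times: overnight plating before 1 h dye loading; detection: Fluo-4 NW calcium-flux fluorescence, kinetic read; read-out basis: B-scored fluorescence response ratio; controls: positive and negative controls per plate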
RGS4 act: potentiators or activators of RGS4; HEK293 M3R/inducible RGS4, carbachol calcium flux Fluo4; hits give low values; B-score at 10 µM; hit rate 0.92% among 310,000; AID 463111;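 active means B-score of the integrated calcium signal more than 4 SD below the library mean, with starting fluorescence not abnormally high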;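 further: negative B-score means reduced calcium response which marks RGS4 activation or potentiation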
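Material: M3R-expressing HEK293 line, RGS4 induced by doxycycline | Schedule: Overnight RGS4 induction, 30 min dye load 37 °C, 20 min compound RT | Measured by: Fluo4 fluorescence kinetic imaging of calcium | Read-out: Integrated calcium ratio converted to B score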
RGS4 inh: inhibitors of human RGS4. HEK293 M3R/RGS4 inducible, Fluo-4 calcium flux; hits give high values; triggered by carbachol at its EC20. B-score at 10 µM. P49798. AID 463165. hit rate 0.45% among 310,000;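 active means B-score, a plate-corrected calcium signal, over three deviations above library mean, with baseline fluorescence within five deviations of library mean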;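 further: RGS4 expression induced by doxycycline in cells with stable M3 receptor; B-score is computed from the integrated fluorescence ratio over baseline after carbachol; higher B-score means a larger calcium signal and so more RGS4 inhibition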
Target sequence (P49798 whole entry, looked up): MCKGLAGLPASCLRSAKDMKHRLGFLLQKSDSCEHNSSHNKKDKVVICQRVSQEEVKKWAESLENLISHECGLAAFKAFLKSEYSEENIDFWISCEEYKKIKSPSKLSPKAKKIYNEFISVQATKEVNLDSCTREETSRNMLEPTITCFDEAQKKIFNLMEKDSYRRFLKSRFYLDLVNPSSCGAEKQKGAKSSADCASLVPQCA
MrgX1 allo act: human MrgX1 positive allosteric modulation, primary screen; hit rate 0.63% among 310,000; AID 588675; Q96LB2; MrgX1-HEK293, Fluo-4 calcium flux, FDSS; hits give high values; B-score at 10 µM;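 active means plate-corrected calcium response at least 3 library SD above typical, normal starting fluorescence, not activating the receptor alone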;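 further: compound read alongside a low EC10 to EC30 dose of BAM8-22 agonist; peak minus trough fluorescence over baseline measured at the second addition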
RGS4 act valid: confirmation of RGS4 activators. shares compounds with RGS4 act. HEK293 M3R/RGS4 inducible, carbachol calcium flux Fluo4. inhibition, % at 10 µM. hit rate 89% among 1,100. AID 602282;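 active means inhibition above 3 SD of the buffer control wells, cut at about 41% in these data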;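 further: signal is the integrated peak-minus-minimum Fluo4 fluorescence over baseline ratio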
M3R Ca counter: RGS4 activator counter-screen hit in non-induced cells; AID 602283; HEK293 M3R non-induced RGS4, Fluo4 calcium flux; after carbachol challenge at its EC90; shares compounds with RGS4 act; inhibition, % at 10 µM; hit rate 82% among 1,100;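 active means inhibition exceeding 3 SD of buffer-only control wells, cut at about 26% in these data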;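 further: percent drop in integrated peak-minus-baseline over baseline Fluo4 ratio after carbachol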
* marks the source's active call; other numbers are inactive results; i = inactive; . = not tested or not shown. Shown are actives, neighbours in structure and some others; about 3.5% of the full set was active somewhere.

SMILES	MrgX1 antagonist	MrgX1 ag	RGS4 act	RGS4 inh	MrgX1 allo act	others
COc1cc(C)c(C(C)C)cc1S(=O)(=O)N1CCOCC1	i	i	-8.8*	i	i	RGS4 act valid=0;M3R Ca counter=0
CCCc1ncc(C(O)(c2ccccc2)c2ccc(C)cc2)n1C (stereo not drawn)	i	i	-7.9*	i	i	RGS4 act valid=92*;M3R Ca counter=63*
Cc1cc2ncn(C(=O)c3c(-c4ccccc4Cl)noc3C)c2cc1C	i	i	-11*	i	i	RGS4 act valid=94*;M3R Ca counter=79*
CC1CCc2c(sc3ncnc(SC(C)C(=O)NCC4CCCO4)c23)C1 (stereo not drawn)	i	i	i	i	i
CCC(CO)NCc1ccc(OCC(O)c2ccccc2)c(OC)c1 (stereo not drawn)	i	i	i	i	i
Cc1cccc(C)c1OCc1cc(C(=O)N2CCC(C3CCCCC3)C2)no1 (stereo not drawn)	i	i	-7.6*	i	i
O=C(Cn1cnc2c(nnn2Cc2ccccc2)c1=O)Nc1ccc2c(c1)OCCO2	i	i	i	i	i
COc1ccc(CCN(C)C(=O)c2oc3ccccc3c2C)cc1OC	i	i	i	i	i
C=CCOC(=O)C1=C(C)NC(SCC)=C(C#N)C1c1ccc(Cl)cc1 (stereo not drawn)	i	i	-7.6*	i	i	RGS4 act valid=93*;M3R Ca counter=84*
CCn1c(Cc2ccccc2)nnc1SCC(=O)N1CCCC1=O	i	i	i	i	i
Cc1nc(S/C(=C/c2ccc(-c3ccc(C(=O)O)cc3)o2)C(=O)O)n[nH]1	i	i	i	i	i
CCN1C(=O)CC2(C[N+]3(C)CCC2CC3)C1=O (stereo not drawn)	i	i	-7.2*	i	i
CC(C)n1cc([C@@H]2C[C@H]3CN(Cc4cccc(Cl)c4)C(=O)[C@]34CCCN24)cn1	i	i	-7.6*	i	i	RGS4 act valid=46*;M3R Ca counter=84*
CCN1C(=O)[C@H]2[C@@H](c3ccc(C)cc3)N3C(=O)N(c4cccc(Cl)c4)C(=O)[C@@]3(Cc3ccc(Cl)cc3)[C@H]2C1=O	i	i	.	.	i
Cc1ccc(C2C=C(c3ccccc3OC(F)F)Nc3ncnn32)cc1 (stereo not drawn)	i	i	i	i	i
CC(C)(C#CCN1CCCCC1)OCCOC(c1ccccc1)c1ccccc1	i	i	-12*	i	i	RGS4 act valid=93*;M3R Ca counter=92*
CCN(CC)CCNC(C(=O)Nc1cccc(C(C)=O)c1)c1ccccc1 (stereo not drawn)	-5*	i	-13*	i	i	RGS4 act valid=90*;M3R Ca counter=45*
CCN(c1ccccc1)S(=O)(=O)c1ccc(OC)c(NC(=O)CCc2nc3ccccc3c(=O)[nH]2)c1	i	i	-7.9*	i	i	RGS4 act valid=85*;M3R Ca counter=56*
CC(Cc1ccco1)NC(=O)c1cccc(S(=O)(=O)N(C)C)c1 (stereo not drawn)	i	i	i	i	i
COc1ccc(NC(=O)c2ccc(NS(=O)(=O)c3c(C)noc3C)cc2)cc1OC	i	i	i	i	i
Cc1nc2ccc(Br)cc2c2c1CC(CBr)O2 (stereo not drawn)	i	i	-8.1*	i	i	RGS4 act valid=64*;M3R Ca counter=84*
S=C(NCCN(C1CCCCC1)C1CCCC1)Nc1cccc(Cl)c1	i	i	-7.9*	i	i	RGS4 act valid=62*;M3R Ca counter=84*
CCn1c(=NC(=O)c2cccc(N3C(=O)CCC3=O)c2)sc2c(C)ccc(OC)c21	i	i	-8.6*	i	i	RGS4 act valid=68*;M3R Ca counter=30*
O=C(OCCN1CCCCC1)C1(c2ccccc2)CCCC1	i	i	-10*	i	i	RGS4 act valid=92*;M3R Ca counter=92*
Cn1c(SCc2c(Cl)cccc2Cl)nnc1-c1cccs1	i	i	-12*	i	i	RGS4 act valid=74*;M3R Ca counter=84*
SMILES	MrgX1 antagonist	MrgX1 ag	RGS4 act	RGS4 inh	MrgX1 allo act	others
COc1ccc(-c2cc3c(=O)n(CC(=O)Nc4ccc(Cl)cc4)nc(C)n3n2)cc1	i	i	i	i	i
C(#CCN1CCCC1)CC(c1ccccc1)c1ccccc1	i	i	-13*	i	i	RGS4 act valid=92*;M3R Ca counter=93*
Cc1c(C(=O)N2CCN(c3ccc(F)cc3)CC2)sc2ncnc(N3CCN(c4ccccn4)CC3)c12	i	i	-8.9*	i	i	RGS4 act valid=92*;M3R Ca counter=84*
CCS(=O)(=O)c1ccc2oc(SCC(=O)NCc3ccccc3)nc2c1	i	i	-7.2*	i	i
O=S(=O)(NCc1cn2ccsc2n1)c1cccs1	i	i	i	i	i
O=c1[nH]c2cc3c(cc2cc1CN(Cc1ccccc1)Cc1nnnn1Cc1ccco1)OCCO3	.	.	i	i	.
CN(C)CCOC(=O)C1(c2ccccc2)CCCC1	i	i	-8.5*	i	i	RGS4 act valid=92*;M3R Ca counter=91*
CCC(C)[C@H](NC(=O)Nc1cccc(Br)c1)C(=O)OC (stereo partly drawn)	i	i	i	i	i
COc1ccc(OCC(=O)NC(=S)Nc2ccc(S(=O)(=O)Nc3cc(C)on3)cc2)cc1	i	i	i	i	i
CCCNC(=O)c1ccccc1NC(=O)c1ccc2c(c1)NC(=O)C(C)S2 (stereo not drawn)	i	i	-7.8*	i	i	RGS4 act valid=72*;M3R Ca counter=29*
COc1ccc(-c2noc(N3CCC(C(=O)NCCCN4CCCC(C)C4)CC3)n2)cc1 (stereo not drawn)	i	i	i	i	i
CC(NC(=O)C1CCCN1S(=O)(=O)c1cccc2cccnc12)c1ccccc1 (stereo not drawn)	i	i	i	i	i
O=C(NCc1cccc(Br)c1)c1cc(-c2ccccc2)nn1CC1CC(c2cccc([N+](=O)[O-])c2)=NO1 (stereo not drawn)	i	i	i	i	i
Cc1ccc(Nc2nc(Cl)nc(NC(C)(C)C)n2)cc1	i	i	-8.2*	i	i	RGS4 act valid=71*;M3R Ca counter=39*
COc1ccccc1C1c2ccc3ccccc3c2Oc2ncn(CCN(C)C)c(=N)c21 (stereo not drawn)	i	i	-8.3*	i	i	RGS4 act valid=86*;M3R Ca counter=67*
CN(CC(=O)Nc1ccc(Cl)cc1)C(=O)c1cc(-c2cccs2)nn1-c1ccccc1	i	i	-8.5*	i	i	RGS4 act valid=88*;M3R Ca counter=42*
CCSc1nc2c(c(-c3ccc(C)o3)c1C#N)CCCC2	i	i	i	i	i
CCCCOc1ccccc1Cn1c(=O)oc2ccc(C)cc21	i	i	-7.7*	i	i	RGS4 act valid=92*;M3R Ca counter=91*
CN(C(=O)CSC1=NC2C(N=N1)c1cc(Br)ccc1N2C)C1CCCCC1 (stereo not drawn)	i	i	i	i	i
O=C(CN1CCCCC1)Nc1ccccc1Oc1ccccc1	i	i	-8.2*	i	i	RGS4 act valid=61*;M3R Ca counter=84*
